Test results as given in PMC3228886 (Journal of medicinal chemistry, 2011).
Counter-ions that a name gives are not always drawn.

Legend:
human TLR2 = human TLR2 (Homo sapiens, UniProt O60603); experiment: TLR2-specific NF-κB induction reporter gene assay; assay type: cell-based; conditions: for TLR2-agonistic activity (in words): TLR2-specific reporter gene assay
Summary of the method: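 HEK-Blue reporter cells carry stably expressed secreted alkaline phosphatase under NF-κB promoters, inducible by TLR2 agonists. Cells were seeded at ~10⁵ cells/mL and grown to confluency, then stimulated for 12 h with serially diluted test compound. Supernatant sAP was read spectrophotometrically at 620 nm using an alkaline phosphatase-specific chromogen in the detection medium. Samples were run in quadruplicate, reported as means with standard deviations.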

Water solubility = assay type: physicochemical
human blood = conditions: ex vivo human blood models; cited from earlier work
rabbit = rabbit models; cited from earlier work
[1] = tested on: murine models of immunization; conditions: cited from earlier work

Chain of human TLR2 (O60603 21-784): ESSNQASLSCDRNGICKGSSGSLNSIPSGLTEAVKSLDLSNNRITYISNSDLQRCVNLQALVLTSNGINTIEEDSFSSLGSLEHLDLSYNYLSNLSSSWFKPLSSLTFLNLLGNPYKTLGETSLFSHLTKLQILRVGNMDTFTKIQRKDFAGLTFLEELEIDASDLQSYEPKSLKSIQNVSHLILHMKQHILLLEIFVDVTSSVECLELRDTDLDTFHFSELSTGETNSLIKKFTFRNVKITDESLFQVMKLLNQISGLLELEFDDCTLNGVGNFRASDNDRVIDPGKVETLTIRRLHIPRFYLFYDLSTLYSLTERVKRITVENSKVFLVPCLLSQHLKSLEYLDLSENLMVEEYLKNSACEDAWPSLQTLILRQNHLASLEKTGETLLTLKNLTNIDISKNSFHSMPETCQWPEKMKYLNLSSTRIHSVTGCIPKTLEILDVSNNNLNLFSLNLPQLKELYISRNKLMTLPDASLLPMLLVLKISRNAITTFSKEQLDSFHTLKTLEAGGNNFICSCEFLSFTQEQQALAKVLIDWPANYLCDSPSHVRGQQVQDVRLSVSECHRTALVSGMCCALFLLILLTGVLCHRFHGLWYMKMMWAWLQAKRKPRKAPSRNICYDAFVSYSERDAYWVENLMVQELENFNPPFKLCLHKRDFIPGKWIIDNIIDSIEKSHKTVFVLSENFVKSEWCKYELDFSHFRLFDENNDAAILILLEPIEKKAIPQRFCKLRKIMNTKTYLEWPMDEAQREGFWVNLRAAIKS
Chain of human TLR2 (Q9Y2C9 32-796 partner): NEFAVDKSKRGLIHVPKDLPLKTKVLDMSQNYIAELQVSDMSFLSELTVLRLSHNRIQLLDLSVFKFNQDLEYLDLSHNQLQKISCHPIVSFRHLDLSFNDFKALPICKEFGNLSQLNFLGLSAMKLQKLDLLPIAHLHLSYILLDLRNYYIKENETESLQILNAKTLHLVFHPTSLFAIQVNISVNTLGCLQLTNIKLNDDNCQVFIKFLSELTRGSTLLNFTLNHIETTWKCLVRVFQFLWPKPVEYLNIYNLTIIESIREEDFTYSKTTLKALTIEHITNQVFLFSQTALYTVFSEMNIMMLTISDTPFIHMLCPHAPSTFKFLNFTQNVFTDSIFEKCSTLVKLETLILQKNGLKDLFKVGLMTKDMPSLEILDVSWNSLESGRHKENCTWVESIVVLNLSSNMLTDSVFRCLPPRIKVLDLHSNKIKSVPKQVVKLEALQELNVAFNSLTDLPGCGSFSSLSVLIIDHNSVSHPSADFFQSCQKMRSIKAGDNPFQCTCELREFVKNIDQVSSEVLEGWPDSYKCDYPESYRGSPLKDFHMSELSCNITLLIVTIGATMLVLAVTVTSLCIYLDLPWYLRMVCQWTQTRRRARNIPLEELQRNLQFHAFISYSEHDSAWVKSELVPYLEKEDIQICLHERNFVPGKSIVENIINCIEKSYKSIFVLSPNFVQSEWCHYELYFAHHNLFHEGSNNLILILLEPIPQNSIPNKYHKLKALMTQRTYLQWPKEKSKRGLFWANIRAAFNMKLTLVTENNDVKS

SMILES | TLR2-agonistic activity (in words) (human TLR2) | further results
CCCCCCCCCCCC(=O)OC[C@H](CSC[C@H](N)C(=O)N[C@@H](CO)C(=O)O)OC(=O)CCCCCCCCCCC [Compound 17] | lower in activity than the parent PAM2CS compound | 
CCCCCCCCCCCCCC(=O)OC[C@H](CSC[C@H](N)C(=O)N[C@@H](CO)C(=O)O)OC(=O)CCCCCCCCCCCCC [Compound 18] | lower in activity than the parent PAM2CS compound | 
CCCCCCCCCCCCCCCCCC(=O)OC[C@H](CSC[C@H](N)C(=O)N[C@@H](CO)C(=O)O)OC(=O)CCCCCCCCCCCCCCCCC [Compound 19] | lower in activity than the parent PAM2CS compound | 
CCOCCOCCOCCCNCC(=O)OC[C@H](CSC[C@H](N)C(=O)N[C@@H](CO)C(=O)O)OC(=O)CNCCCOCCOCCOCC [Compound 24] | inactive | 
CCCCCCCCCCCCCCCC(=O)OC[C@@H](O)CSC[C@H](N)C(=O)N[C@@H](CO)C(=O)O [Compound 35] | unexpectedly active | 
CCCCCCCCCCCCCCCC(=O)O[C@H](CO)CSC[C@H](N)C(=O)N[C@@H](CO)C(=O)O [Compound 38] | unexpectedly active | 
CCCCCCCCCCCCCCCC(=O)OCCSC[C@H](N)C(=O)N[C@@H](CO)C(=O)OC [Compound 44, 2-(((R)-2-amino-3-(((S)-3-hydroxy-1-methoxy-1-oxopropan-2-yl)amino)-3-oxopropyl)thio)ethyl palmitate, trifluoroacetate] | quite active | EC50 (human TLR2): 5.45 nM; Water solubility (Water solubility): water-soluble
CCCCCCCCCCCCCCCC(=O)OCCCSC[C@H](N)C(=O)N[C@@H](CO)C(=O)OC [Compound 47, 3-(((R)-2-amino-3-(((S)-3-hydroxy-1-methoxy-1-oxopropan-2-yl)amino)-3-oxopropyl)thio)propyl palmitate, trifluoroacetate] | completely inactive | 
CCCCCCCCCCCCCCCCOC(=O)CSC[C@H](N)C(=O)N[C@@H](CO)C(=O)OC [Compound 50, (S)-methyl 2-((R)-2-amino-3-((2-(hexadecyloxy)-2-oxoethyl)thio)propanamido)-3-hydroxypropanoate, trifluoroacetate] | virtually bereft of activity | 
CCCCCCCCCCCCCCCCOC(=O)CCSC[C@H](N)C(=O)N[C@@H](CO)C(=O)OC [Compound 53, (S)-methyl 2-((R)-2-amino-3-((3-(hexadecyloxy)-3-oxopropyl)thio)propanamido)-3-hydroxypropanoate, trifluoroacetate] | virtually bereft of activity | 
CCCCCCCCCCCCCCCC(=O)OCC(CSC[C@H](N)C(=O)N[C@@H](CO)C(=O)O)OC(=O)CCCCCCCCCCCCCCC (stereo partly drawn) [PAM2CS, S-[2,3-bis(palmitoyloxy)-(2RS)-propyl]-R-cysteinyl-S-serine] |  | Pro-inflammatory activity (human blood): devoid of any detectable pro-inflammatory activity; Local reactogenicity and pyrogenicity (rabbit): devoid; Adjuvanticity [1]: potently adjuvantic

Continued, in another order:

TLR2-agonistic activity (in words) (human TLR2) | SMILES | further results
highly active | CCCCCCCCCCCCCCCC(=O)OC[C@H](CSC[C@H](N)C(=O)NCC(=O)OC(C)C)OC(=O)CCCCCCCCCCCCCCC [Compound 7] | Water solubility (Water solubility): not water-soluble
highly active | CCCCC/C=C\C/C=C\CCCCCCCC(=O)OC[C@H](CSC[C@H](N)C(=O)NCC(=O)OC(C)C)OC(=O)CCCCCCC/C=C\C/C=C\CCCCC [Compound 8] | Water solubility (Water solubility): not water-soluble
highly active | CC/C=C\C/C=C\C/C=C\CCCCCCCC(=O)OC[C@H](CSC[C@H](N)C(=O)NCC(=O)OC(C)C)OC(=O)CCCCCCC/C=C\C/C=C\C/C=C\CC [Compound 9] | Water solubility (Water solubility): not water-soluble
virtually inactive | CCCCCCCCCCCCCCCC(=O)OC[C@H](CSC[C@H](NC(=O)CC[C@H](N)C(=O)O)C(=O)NCC(=O)OC(C)C)OC(=O)CCCCCCCCCCCCCCC [Compound 11] | 
inactive | CCCCCCCCCCCCCCCC(=O)OC[C@H](CSC(C)(C)[C@@H](N)C(=O)N[C@@H](CO)C(=O)OC)OC(=O)CCCCCCCCCCCCCCC [Compound 59] | 
inactive | CCCCCCCCCCCCCCCC(=O)OC[C@H](CSC(C)(C)[C@H](N)C(=O)N[C@@H](CO)C(=O)O)OC(=O)CCCCCCCCCCCCCCC [Compound 64] | 
inactive | CCCCCCCCCCCCCCCC(=O)OC[C@H](CSCC[C@H](N)C(=O)N[C@@H](CO)C(=O)O)OC(=O)CCCCCCCCCCCCCCC [Compound 69] | 
inactive | CCCCCCCCCCCCCCCC(=O)OC[C@H](CSCCC(=O)N[C@@H](CO)C(=O)OC)OC(=O)CCCCCCCCCCCCCCC [Compound 74] | 
